# Reference: ChEMBL document CHEMBL2177069, “Novel peptidomimetic compounds containing redox active chalcogens and quinones as potential anticancer agents” (Eur J Med Chem, 2012)
# The source made the active and inactive calls. No cut-off for these calls is given here.
# Legend:
# SR = test: Cytotoxicity against human SR cells; format: functional
# Saccharomyces cerevisiae [1] = test: Growth inhibition of UFD2-deficient Saccharomyces cerevisiae YDL190C mutant at 20 ug/disc after 24 to 48 hrs by agar diffusion assay; format: functional; conditions: read-out: DIZ
# Outline: (§1)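 S. cerevisiae deletion mutants or wild type grown on YPD, seeded into liquid agar medium at an optical density of 0.1. 6 mm paper discs soaked with methanolic compound solution were placed on the plates and incubated at 30 °C. Growth was checked after 1 and 2 days, and the inhibition zone diameter was recorded in mm.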
# Saccharomyces cerevisiae [2] = test: Growth inhibition of COX17-deficient Saccharomyces cerevisiae YLL009C mutant at 20 ug/disc after 24 to 48 hrs by agar diffusion assay; format: functional; conditions: read-out: DIZ; outline: as §1
# Saccharomyces cerevisiae [3] = test: Growth inhibition of RCK1-deficient Saccharomyces cerevisiae YGL158W mutant at 20 ug/disc after 24 to 48 hrs by agar diffusion assay; format: functional; conditions: read-out: DIZ; outline: as §1
# Saccharomyces cerevisiae [4] = test: Growth inhibition of WSC4-deficient Saccharomyces cerevisiae YHL028W mutant at 20 ug/disc 24 to 48 hrs by agar diffusion assay; format: functional; conditions: read-out: DIZ; outline: as §1
# Saccharomyces cerevisiae [5] = test: Growth inhibition of SOD1-deficient Saccharomyces cerevisiae YJR104C mutant at 20 ug/disc after 24 to 48 hrs by agar diffusion assay; format: functional; conditions: read-out: DIZ; outline: as §1
# Saccharomyces cerevisiae [6] = test: Growth inhibition of wild type Saccharomyces cerevisiae BY4741 at 20 ug/disc after 24 to 48 hrs by agar diffusion assay; format: functional; conditions: read-out: DIZ; outline: as §1
# PtK2 [7] = test: Induction of oxidative stress in potoroo PtK2 cells assessed as change in microtubular network after 24 hrs by immunofluorescence microscopic analysis; format: functional, cell-based; conditions: Potorous tridactylus
# Outline: (§2)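 PtK2 cells were grown on coverslips and treated once semi-confluent, for 24 h. Cells were fixed with 3.7% paraformaldehyde followed by 0.1% Triton X-100, or with cold methanol/acetone 50:50. Primary and secondary antibodies were applied for 45 min each: anti-GRP94 for ER, anti-α-tubulin. Actin was stained with phalloidin and nuclei with DAPI. Imaging was by fluorescence microscopy with a CCD camera.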
# PtK2 [8] = test: Induction of oxidative stress in potoroo PtK2 cells assessed as reduction in actin stress fibres after 24 hrs by immunofluorescence microscopic analysis; format: functional, cell-based; conditions: Potorous tridactylus; outline: as §2
# PtK2 [9] = test: Induction of oxidative stress in potoroo PtK2 cells assessed as reduction in cell adhesion after 24 hrs by immunofluorescence microscopic analysis; format: functional, cell-based; conditions: Potorous tridactylus; outline: as §2
# PtK2 [10] = test: Induction of oxidative stress in potoroo PtK2 cells assessed as hole in the endoplasmic reticulum after 24 hrs by immunofluorescence microscopic analysis; format: functional, cell-based; conditions: Potorous tridactylus; outline: as §2
# PtK2 [11] = test: Induction of oxidative stress in potoroo PtK2 cells assessed as change in cell morphology after 24 hrs by immunofluorescence microscopic analysis; format: functional, cell-based; conditions: Potorous tridactylus; outline: as §2
# [12] = Cytotoxicity against human PHF cells after 24 hrs by MTT assay; format: cell-based
# Outline: (§3)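 MTT assay. Cells were seeded at 50,000 cells/mL in medium with 10% fetal calf serum and grown for two days at 37 °C, 10% CO2. Serial dilutions of compound were then added for 24 h. MTT was added (final 0.5 mg/mL) for 2 h, and the formazan was pelleted, washed, dissolved in isopropanol with 0.4% HCl and read at 590 nm. IC50 is the concentration giving 50% of untreated-control absorbance, taken from dose-response curves; mean of two parallel experiments.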
# HUVEC = test: Cytotoxicity against human HUVEC cells after 24 hrs by MTT assay; format: cell-based; outline: as §3
# A-431 = test: Cytotoxicity against human A431 cells after 24 hrs by MTT assay; format: functional, cell-based; conditions: A-431, 24 h; outline: as §3
# MCF7 = test: Cytotoxicity against human MCF7 cells after 24 hrs by MTT assay; format: functional, cell-based; conditions: MCF7, 24 h; outline: as §3
# Hs-578T = test: Cytotoxicity against human Hs578T cells; format: functional
# PC-3 = test: Cytotoxicity against human PC3 cells; format: functional
# SN12C = test: Cytotoxicity against human SN12C cells; format: functional
# RXF 393 = test: Cytotoxicity against human RXF393 cells; format: functional
# CAKI-1 = test: Cytotoxicity against human Caki1 cells; format: functional
# ACHN = test: Cytotoxicity against human ACHN cells; format: functional
# OVCAR-5 = test: Cytotoxicity against human OVCAR5 cells; format: functional
# IGROV-1 = test: Cytotoxicity against human IGROV1 cells; format: functional
# UACC-62 = test: Cytotoxicity against human UACC62 cells; format: functional
# UACC-257 = test: Cytotoxicity against human UACC257 cells; format: functional
# SK-MEL-5 = test: Cytotoxicity against human SK-MEL-5 cells; format: functional
# SK-MEL-28 = test: Cytotoxicity against human SK-MEL-28 cells; format: functional
# MDA-MB-435 = test: Cytotoxicity against human MDA-MB-435 cells; format: functional
# SNB-19 = test: Cytotoxicity against human SNB19 cells; format: functional
# SF-268 = test: Cytotoxicity against human SF268 cells; format: functional
# HT-29 = test: Cytotoxicity against human HT-29 cells; format: functional
# HCT-116 = test: Cytotoxicity against human HCT116 cells; format: functional
# COLO 205 = test: Cytotoxicity against human COLO205 cells; format: functional
# NCI-H460 = test: Cytotoxicity against human NCI-H460 cells; format: functional
# NCI-H226 = test: Cytotoxicity against human NCI-H226 cells; format: functional
# EKVX = test: Cytotoxicity against human EKVX cells; format: functional
# HOP-62 = test: Cytotoxicity against human HOP62 cells; format: functional
# CCRF-CEM = test: Cytotoxicity against human CCRF-CEM cells; format: functional
# [13] = read-out: pLC50 (the source's name) (converted)
structure (smiles),measurement,setting,value
CC1=C([Se]CC(OC(=O)[C@@H](CO)NC(=O)OC(C)(C)C)C(=O)NC(C)(C)C)C(=O)c2ccccc2C1=O (stereo not given in full),GI50,SR,741 nM
same,LC50,SR,> 100 µM
same,zone of inhibition at 20 µg/disc,Saccharomyces cerevisiae [1],13 mm
same,zone of inhibition at 20 µg/disc,Saccharomyces cerevisiae [2],13 mm
same,zone of inhibition at 20 µg/disc,Saccharomyces cerevisiae [3],18 mm
same,zone of inhibition at 20 µg/disc,Saccharomyces cerevisiae [4],19 mm
same,zone of inhibition at 20 µg/disc,Saccharomyces cerevisiae [5],22 mm
same,zone of inhibition at 20 µg/disc,Saccharomyces cerevisiae [6],0 mm
same,Activity,PtK2 [7],inactive
same,Activity,PtK2 [8],Active
same,Activity,PtK2 [9],Active
same,Activity,PtK2 [10],Active
same,Activity,PtK2 [11],Active
same,IC50,[12],7 µM
same,IC50,HUVEC,3000 nM
same,IC50,A-431,2000 nM
same,IC50,MCF7,3000 nM
same,GI50,Hs-578T,2820 nM
same,LC50,Hs-578T,> 100 µM
same,GI50,PC-3,1350 nM
same,LC50,PC-3,6.03 µM
same,TGI,PC-3; read-out: pTGI (converted),2820 nM
same,GI50,SN12C,1860 nM
same,LC50,SN12C,6.31 µM
same,TGI,SN12C; read-out: pTGI (converted),3.39 µM
same,GI50,RXF 393,1860 nM
same,LC50,RXF 393,5.75 µM
same,TGI,RXF 393; read-out: pTGI (converted),3.31 µM
same,GI50,CAKI-1,1740 nM
same,LC50,CAKI-1,6.61 µM
same,TGI,CAKI-1; read-out: pTGI (converted),3.39 µM
same,GI50,ACHN,1580 nM
same,LC50,ACHN,5.75 µM
same,TGI,ACHN; read-out: pTGI (converted),3.02 µM
same,GI50,OVCAR-5,2090 nM
same,LC50,OVCAR-5,6.61 µM
same,TGI,OVCAR-5; read-out: pTGI (converted),3.72 µM
same,GI50,IGROV-1,1660 nM
same,LC50 (concentration killing 50% of cells),IGROV-1,6.46 µM
same,TGI,IGROV-1; read-out: pTGI (converted),3.24 µM
same,GI50,UACC-62,1660 nM
same,LC50,UACC-62,5.62 µM
same,TGI,UACC-62; read-out: pTGI (converted),3.02 µM
same,GI50,UACC-257,1740 nM
same,LC50,UACC-257,6.03 µM
same,TGI,UACC-257; read-out: pTGI (converted),3.24 µM
same,GI50,SK-MEL-5,1580 nM
same,LC50,SK-MEL-5,5.5 µM
same,TGI,SK-MEL-5; read-out: pTGI (converted),2950 nM
same,GI50,SK-MEL-28,2040 nM
same,LC50,SK-MEL-28,6.17 µM
same,TGI,SK-MEL-28; read-out: pTGI (converted),3.55 µM
same,GI50,MDA-MB-435,2000 nM
same,LC50,MDA-MB-435,8.32 µM
same,TGI,MDA-MB-435; read-out: pTGI (converted),4.07 µM
same,GI50,SNB-19,661 nM
same,LC50,SNB-19,4.9 µM
same,TGI,SNB-19; read-out: pTGI (converted),2000 nM
same,GI50,SF-268,1910 nM
same,LC50,SF-268,5.89 µM
same,TGI,SF-268; read-out: pTGI (converted),3.31 µM
same,GI50,HT-29,2290 nM
same,LC50,HT-29,9.77 µM
same,TGI,HT-29; read-out: pTGI (converted),4.79 µM
same,GI50,HCT-116,1450 nM
same,LC50,HCT-116,5.37 µM
same,TGI,HCT-116; read-out: pTGI (converted),2820 nM
same,GI50,COLO 205,1820 nM
same,CC50,COLO 205; [13],6.03 µM
same,TGI,COLO 205; read-out: pTGI (converted),3.31 µM
same,GI50,NCI-H460,457 nM
same,LC50,NCI-H460,7.41 µM
same,TGI,NCI-H460; read-out: pTGI (converted),1780 nM
same,GI50,NCI-H226,1950 nM
same,CC50,NCI-H226; [13],9.12 µM
same,TGI,NCI-H226; read-out: pTGI (converted),4.17 µM
same,GI50,EKVX,1780 nM
same,LC50,EKVX,7.76 µM
same,TGI,EKVX; read-out: pTGI (converted),3.72 µM
same,GI50,HOP-62,525 nM
same,LC50,HOP-62,4.37 µM
same,TGI,HOP-62; read-out: pTGI (converted),1860 nM
same,GI50,CCRF-CEM,525 nM
same,LC50,CCRF-CEM,> 100 µM
same,TGI,CCRF-CEM; read-out: pTGI,> 100 µM
